Source: article PMC4589464 (Hepatology (Baltimore, Md.), 2015)
Like-named read-outs stand apart in the source and are kept apart here.

Columns and labels:
[1] = format: in vivo; conditions: hu-liver-chimeric mice, 14-day administration
HBV [2] = assay: microbe, parasite or virus in culture; conditions: Hepatitis B virus, HepG2 2.2.15, 288 h, read-out: IC50 against Anti-HBV
HBV^WT [3] = assay: HBV^WT viremia in hu-liver-chimeric-uPA+/+/SCID+/+ mice; format: in vivo; conditions: 0.02 mg/kg/day oral, 14 days
HepG2 cells = format: cell-based; conditions: up to 100 μM; for mtDNA synthesis / mtDNA levels / L-lactate levels in culture medium: 12 days culture; for mtDNA synthesis / mtDNA levels: real-time mtDNA-PCR; for viable cell numbers (MTT assay): day 5 of culture
HBV [4] = system: HBV
HIV-1NL4-3 [5] = system: HIV-1NL4-3
HIV-2 strains = assay: Activity against HIV-2 strains; format: cell-based; conditions: Table S1
[6] = system: HBVETV-R^L180M/S202G/M204V; assay: Southern blot assay, Huh-7 cells transfected with ETV-resistant HBV plasmid; format: cell-based; conditions: Hepatitis B virus, Huh-7, read-out: IC50 against HBVETV-R^L180M/S202G/M204V
Outline: (§1)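 Huh-7 cells were transfected with the HBV variant-containing plasmid and cultured with a range of test compound concentrations. Core-associated HBV DNA was extracted and detected by Southern blot hybridization. IC50 was calculated from the change in signal density, generally averaged over two experiments. The fold change was taken relative to the IC50 against wild-type HBV plasmid.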

[7] = Serum human albumin and body weight monitoring of treated HBV-infected mice; format: in vivo; conditions: 0.02 mg/kg/day
HBV^WT [8] = assay: Southern blot assay, Huh-7 cells transfected with pHBV^WT; format: cell-based; conditions: Hepatitis B virus
[9] = Cytotoxicity in MT-4 cells; format: cell-based; conditions: human
[10] = system: HBVETV-R^L180M/S202G/M204V; assay: HBVETV-R viremia in hu-liver-chimeric-uPA+/+/SCID+/+ mice; format: in vivo
Outline: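 Human-liver-chimeric uPA+/+/SCID+/+ mice (SCID, uPA-transgenic, liver partly repopulated with human hepatocytes) were inoculated with the HBV variant. Dosing began 8 weeks later, once daily at 0.02 mg/kg/day for 14 days. Serum viremia was followed as log10 copies/ml change from baseline, along with serum human albumin and body weight per mouse. Livers were examined histologically at the end of dosing.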

in vitro = format: cell-based; conditions: human
HBVADV-R^A181T/N236T = assay: Southern blot assay, Huh-7 cells transfected with ADV-resistant HBV plasmid; format: cell-based; conditions: Hepatitis B virus, Huh-7, read-out: IC50 against HBVADV-R^A181T/N236T
Outline: as §1

HIV-1NL4-3 [11] = assay: microbe, parasite or virus in culture; conditions: Human immunodeficiency virus 1, MT4, read-out: IC50 against Anti-HIV-1
HBV^WT [12] = conditions: read-out: IC50 against HBV^WT; Southern blotting assay; cited from earlier work

| Compound | IC50 (HBV [2]) [nM] | S.I. with Anti-HBV (CC50/IC50) (HBV [4]; HepG2 2.2.15 cells) | S.I. with Anti-HIV-1 (CC50/IC50) (HIV-1NL4-3 [5]; MT-4 cells) | CC50 [9] [µM] | CC50 (in vitro) [µM] | also measured |
| --- | --- | --- | --- | --- | --- | --- |
| N#C[C@]1(CO)O[C@@H](n2cnc3c(=O)[nH]c(N)nc32)C[C@@H]1O [CdG, 4′-C-cyano-2′-deoxyguanosine] | 0.4 ± 0.1 | 8,000 | 7,000 | 2.8 ± 0.9 | 3.2 ± 0.7 | liver toxicity [1]: no significant liver toxicity or general toxicity; effect on HBV^WT viremia (HBV^WT [3]): significantly blocked the replication of HBV; greatest magnitude of serum HBV-DNA level reduction (HBV^WT [3]; HBV^WT-infected mice): -2.7 log10 copies/ml; mtDNA synthesis / mtDNA levels (HepG2 cells): significantly lowered the levels of mtDNA; L-lactate levels in culture medium (HepG2 cells): severely lowered the levels of L-lactate and viable cell numbers; viable cell numbers (MTT assay) (HepG2 cells): severely lowered the levels of L-lactate and viable cell numbers; activity against HIV-2 strains (HIV-2 strains): potent activity against HIV-2 strains; IC50 [6]: 0.04 ± 0.03 µM; serum human albumin (h-albumin) levels ([7]; HBV^WT-infected mice): moderately decreased h-albumin levels; body weights ([7]; treated mice, 14 days): no significant difference in body weights; IC50 (HBV^WT [8]; Huh-7, read-out: IC50 against HBV^WT): 10 ± 2 nM; IC50 (HBV^WT [8]; Huh-7, read-out: IC50 against HBV^WT (Southern blot)): 9.8 nM; effect on HBVETV-R^L180M/S202G/M204V viremia ([10]; 0.02 mg/kg/day oral once daily, 14 days): significant level of viremia reduction by day 7; greatest magnitude of viremia reduction ([10]; HBVETV-R-infected mice, 0.02 mg/kg/day oral, 14 days, average of two mice): -1.2 log10 copies/ml; difference in viremia reduction magnitude between HBV^WT and HBVETV-R^L180M/S202G/M204V ([10]; mouse model): 30 fold; IC50 (HBVADV-R^A181T/N236T): 0.04 ± 0.02 µM |
| Cc1cn([C@@H]2C[C@@H](O)[C@H](CO)O2)c(=O)[nH]c1=O [LdT, telbivudine] | 7 ± 1 | > 14,000 |  | > 100 | > 100 |  |
| Nc1ccn([C@H]2CC[C@@H](CO)O2)c(=O)n1 [ddC, 2′,3′-dideoxycytidine] | 750 ± 120 | > 130 | > 300 |  | > 100 | mtDNA synthesis / mtDNA levels (HepG2 cells): significantly decreased mtDNA synthesis at 1 μM and beyond; L-lactate levels in culture medium (HepG2 cells): without causing any significant decrease in L-lactate amounts or viable cell numbers; viable cell numbers (MTT assay) (HepG2 cells): without causing any significant decrease in L-lactate amounts or viable cell numbers; CC50 ([9]; MT-4 cells): > 100 µM |
| Cc1cn([C@H]2C=C[C@@H](CO)O2)c(=O)[nH]c1=O [d4T, 2′,3′-didehydro-3′-deoxythymidine] | > 100000 |  |  | > 100 | > 100 | S.I. with Anti-HIV-1 (CC50/IC50) (HIV-1NL4-3 [5]): > 150 |
| Nc1nc(=O)n([C@@H]2CS[C@H](CO)O2)cc1F [FTC, emtricitabine] | 20 ± 10 |  |  | > 100 | > 100 | IC50 (HIV-1NL4-3 [11]): 230 ± 100 nM; S.I. with Anti-HBV (CC50/IC50) (HBV [4]): > 5,000; S.I. with Anti-HIV-1 (CC50/IC50) (HIV-1NL4-3 [5]): > 430 |
| C#C[C@@]1(CO)C=C[C@H](n2cc(C)c(=O)[nH]c2=O)O1 [Ed4T, 2′,3′-didehydro-3′-deoxy-4′-ethynylthymidine] | > 100000 |  | > 380 | > 100 | > 100 |  |
| CC(C)(C)C(=O)OCOP(=O)(COCCn1cnc2c(N)ncnc21)OCOC(=O)C(C)(C)C [ADV, adefovir dipivoxil] | 200 ± 80 | > 500 | 21 | 5.1 ± 1 | > 100 | IC50 (HBV^WT [12]): 7.7 µM; IC50 [6]: 36.4 ± 23.5 µM; IC50 (HBVADV-R^A181T/N236T): 39.5 ± 13.3 µM |
| Nc1ccn([C@@H]2CS[C@H](CO)O2)c(=O)n1 [3TC, lamivudine] | 30 ± 10 | > 3,300 | > 340 | > 100 | > 100 |  |
